The source of these data is ChEMBL document CHEMBL1681688, “Design and evaluation of a 2-(2,3,6-trifluorophenyl)acetamide derivative as an agonist of the GPR119 receptor” (Bioorg Med Chem Lett, 2011).

In data set [1] the target is T1, Glucose-dependent insulinotropic receptor (Homo sapiens) (UniProt Q8TDV5).
T1 sequence (whole entry): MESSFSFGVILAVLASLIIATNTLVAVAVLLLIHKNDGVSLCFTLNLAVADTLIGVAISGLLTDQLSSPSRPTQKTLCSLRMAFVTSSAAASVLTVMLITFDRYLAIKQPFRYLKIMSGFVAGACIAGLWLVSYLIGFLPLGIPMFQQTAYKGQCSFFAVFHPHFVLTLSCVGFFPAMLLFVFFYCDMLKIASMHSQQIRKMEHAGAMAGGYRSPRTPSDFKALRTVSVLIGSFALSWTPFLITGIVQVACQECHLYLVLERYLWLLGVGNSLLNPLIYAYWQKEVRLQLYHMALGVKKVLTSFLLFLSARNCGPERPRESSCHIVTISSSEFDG
Kind of data set: Intrinsic activity against human GPR119 receptor expressed in HEK293 cells assessed as beta-lactamase production by cAMP response element assay. The data set is classed as functional, cell-based. In outline: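 Human recombinant cell-based cAMP functional assay, read as intrinsic activity. The number of runs varies by compound, with SD reported where n >2.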

A short description of data set [2]: Lipophilicity, log D of the compound. Type of data set: physicochemical. Particulars: octanol/water.
Data set [3] concerns the target T2, Glucose-dependent insulinotropic receptor (Homo sapiens, UniProt Q8TDV5).
T2 sequence (Q8TDV5 whole entry): T1 sequence (whole entry)
Kind of data set: Agonist activity against human GPR119 receptor expressed in HEK293 cells assessed as beta-lactamase production by cAMP response element assay. Type of data set: functional, cell-based.

Data set [4] is described as follows: Intrinsic clearance in human liver microsomes. Type of data set: ADME, Microsome. For orientation: Microsomes from liver hold many membrane-bound enzymes, among them those of drug oxidation.

As usually defined, the logD is the decadic logarithm of the distribution of all forms, ionised or not, between an organic phase and buffer at a given pH. Lower therefore signals lower lipophilicity. The EC50 is the concentration that produces a half-maximal response. Consider `CC1(OC(=O)N2CCC(CCNC(=O)Cc3c(F)ccc(F)c3F)CC2)CC1`, for which, in data set [1], the Intrinsic activity is 111%. In addition, the logD in data set [2] was 3.5. Besides, the EC50 in data set [3] worked out at 868 nM.

As a reminder, the CLint scaled is the rate of metabolic loss divided by the concentration. Read a low CLint scaled as slow turnover. Take `CC1(OC(=O)N2CCC([C@@H](F)CNC(=O)Cc3c(F)ccc(F)c3F)CC2)CC1`: the Intrinsic activity in data set [1] is 100%. In addition, the logD in data set [2] is 3.4. This molecule showed a CLint scaled in data set [4] of 63.8 mL/min/kg. In addition, the EC50 in data set [3] was found to be 1380 nM.

For `CC(CNC(=O)Cc1cccc(F)c1F)C1CCN(C(=O)OC(C)(C)C)CC1` (stereo not drawn), the Intrinsic activity in data set [1] is 107%. Also, the CLint scaled in data set [4] is more than 300 mL/min/kg. The EC50 in data set [3] worked out at 75 nM.

As for `CC(CNC(=O)Cc1ccccc1)C1CCN(C(=O)OC(C)(C)C)CC1` (stereo not drawn), the Intrinsic activity in data set [1] was found to be 100%. Also, the CLint scaled in data set [4] is 247 mL/min/kg. Besides, in data set [3], the EC50 amounted to 5980 nM.

For the molecule `C[C@H](CNC(=O)Cc1c(F)ccc(F)c1F)C1CCN(C(=O)OC2(C)CC2)CC1`, the Intrinsic activity in data set [1] came out at 124%. This molecule also came in with a logD in data set [2] of 3.9. In addition, the CLint scaled in data set [4] is more than 300 mL/min/kg. The concentration giving a half-maximal response (EC50) in data set [3] was 44 nM.

Turning to `CC(CNC(=O)Cc1ccc(S(C)(=O)=O)cc1)C1CCN(C(=O)OC(C)(C)C)CC1` (stereo not drawn), in data set [1], the Intrinsic activity is 47%. This molecule also displayed a CLint scaled in data set [4] of 136 mL/min/kg. For the same molecule, the EC50 in data set [3] was determined as 884 nM.

Regarding `CC(CNC(=O)Cc1ccc(-n2cnnn2)cc1)C1CCN(C(=O)OC(C)(C)C)CC1` (stereo not drawn), the Intrinsic activity in data set [1] was 72%. In data set [4], this molecule registered a CLint scaled of more than 270 mL/min/kg. Moreover, in data set [3], the EC50 is 267 nM.

As for `CC(CNC(=O)Cc1c(F)ccc(F)c1F)C1CCN(C(=O)OC(C)(C)C)CC1` (stereo not drawn), the Intrinsic activity in data set [1] was determined as 87%. Also, the CLint scaled in data set [4] is 230 mL/min/kg. For the same molecule, in data set [3], the EC50 is 13 nM.

On to `CC(CNC(=O)Cc1cccc(F)c1)C1CCN(C(=O)OC(C)(C)C)CC1` (stereo not drawn), for which the Intrinsic activity in data set [1] came to 102%. The CLint scaled in data set [4] was more than 300 mL/min/kg. For the same molecule, in data set [3], the EC50 was 340 nM.

As to `CC(CNC(=O)Cc1c(F)cccc1F)C1CCN(C(=O)OC(C)(C)C)CC1` (stereo not drawn), the Intrinsic activity in data set [1] stood at 101%. Moreover, in data set [2], the log distribution coefficient (logD) was 3.9. Further, in data set [3], the EC50 came out at 120 nM.

`CC(C)OC(=O)N1CCC(C(C)CNC(=O)Cc2c(F)ccc(F)c2F)CC1` (stereo not drawn): the Intrinsic activity in data set [1] came to 88%. In addition, in data set [2], the logD was found to be 4. In data set [4], this molecule registered a CLint scaled of 205 mL/min/kg. Besides, in data set [3], the EC50 was found to be 32 nM.

On to `CC(CNC(=O)Cc1cc(F)ccc1F)C1CCN(C(=O)OC(C)(C)C)CC1` (stereo not drawn), for which the Intrinsic activity in data set [1] came out at 104%. In data set [4], this molecule registered a CLint scaled of more than 300 mL/min/kg. In addition, in data set [3], the EC50 is 78 nM.

As to `CC(CNC(=O)Cc1ccccc1F)C1CCN(C(=O)OC(C)(C)C)CC1` (stereo not drawn), the Intrinsic activity in data set [1] came to 97%. In data set [4], this molecule returned a CLint scaled of more than 300 mL/min/kg. For the same molecule, the EC50 in data set [3] turned out to be 808 nM.

For the molecule `CC(C)OC(=O)N1CCC(CCNC(=O)Cc2c(F)ccc(F)c2F)CC1`, the Intrinsic activity in data set [1] is 68%. Further, the logD in data set [2] came out at 3.4. Further, in data set [3], the EC50 stood at 409 nM.

Turning to `C[C@@H](CNC(=O)Cc1c(F)ccc(F)c1F)C1CCN(C(=O)OC2(C)CC2)CC1`, in data set [1], the Intrinsic activity stood at 97%. For the same molecule, in data set [2], the logD was determined as 3.9. The molecule also had a CLint scaled in data set [4] of 187 mL/min/kg. The EC50 in data set [3] stood at 236 nM.

As for `CC1(OC(=O)N2CCC([C@H](F)CNC(=O)Cc3c(F)ccc(F)c3F)CC2)CC1`, in data set [1], the Intrinsic activity is 107%. In addition, the logD in data set [2] was 3.4. In data set [4], the CLint scaled came out at 42.4 mL/min/kg. In data set [3], the concentration giving a half-maximal response (EC50) stood at 80 nM.
